Screening results from PubChem.
PREPL inhibitor: inhibitors of human prolyl oligopeptidase-like enzyme PREPL | Q4J6C6 | recombinant PREPL, fluorescence polarization activity-based probe | inhibition, % at 5.96 µM | actives 0.68% (n = 320,000) | AID 2751; in the data active means inhibition above about 43%;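 further: 0% = enzyme with DMSO and 100% = wells lacking enzyme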
Hep lipid drop: modulators of hepatic lipid droplet formation | AML12 mouse hepatocytes, oleate lipid droplets, BODIPY imaging | inhibition, % at 6.5 µM | actives 0.4% (n = 240,000);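 active means lipid droplet intensity inhibited by at least 50%, with more than 500 cells counted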
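Material: mouse AML12 hepatocyte cell line, fixed after treatment; Timing: compound with oleate, overnight; Technique: high-content imaging of BODIPY-stained droplets and DAPI nuclei; Probe or stimulus: oleate, 100 µM final; Dosing: compound at 6.5 µM only.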
MC4R barr agon: human MC4R agonism via beta-arrestin | P32245 | U2OS MC4R beta-arrestin complementation, luminescence; percent of melanotan II response, DMSO zero | activation, % at 8.9 µM | actives 0.98% (n = 360,000);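 active means activation above a per-plate cutoff, the mean activation of sample wells on that plate plus 3 SD, cut at about 8% in these data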
MC4R antag cAMP: human MC4R antagonism in cAMP assay; P32245; MC4R-expressing cells, MTII-stimulated cAMP, LANCE TR-FRET; inhibition, % at 6.5 µM; actives 0.48% (n = 360,000);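 active means inhibition above its plate's cutoff, the mean of tested wells on that plate plus 3 SD, cut at about 29% in these data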;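 further: 0% = Melanotan II alone and 100% = Melanotan II plus saturating MCL0020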
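material = U2OS cells stably expressing human melanocortin 4 receptor (MC4R) | also added = Melanotan II challenge | dosing = single nominal compound dose of 6.5 µM | detection = TR-FRET with Eu-cAMP and labeled anti-cAMP, 671 nm | replication = singlicate | timing = compound 30 min, challenge 1 h, detection 1 h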
NTR1 agonist: NTR1 (human) agonism; P30989; NTR1-U2OS beta-arrestin-GFP spot imaging, agonist mode; activation, % at 20 µM; actives 0.17% (n = 330,000); AID 493036;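 active means activation at or above 40% of the spot to cytoplasm intensity ratio, with at least 20 cells analyzed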;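 further: 0% = DMSO without peptide and 100% = 100 nM NTR1 peptide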
Target sequence (P30989 whole entry, looked up): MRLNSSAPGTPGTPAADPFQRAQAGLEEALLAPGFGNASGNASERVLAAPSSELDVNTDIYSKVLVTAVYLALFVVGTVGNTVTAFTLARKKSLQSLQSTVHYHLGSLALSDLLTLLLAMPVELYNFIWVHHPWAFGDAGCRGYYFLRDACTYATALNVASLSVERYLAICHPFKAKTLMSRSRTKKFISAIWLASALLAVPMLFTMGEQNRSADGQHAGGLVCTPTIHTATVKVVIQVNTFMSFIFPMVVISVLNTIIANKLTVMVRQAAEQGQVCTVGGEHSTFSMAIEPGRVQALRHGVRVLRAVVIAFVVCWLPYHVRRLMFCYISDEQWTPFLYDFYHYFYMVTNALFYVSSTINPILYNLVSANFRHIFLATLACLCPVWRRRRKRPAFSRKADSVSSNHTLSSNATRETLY
m5-HT2A agonist: mouse HTR2A agonism via beta-arrestin recruitment; CHO-K1 mHTR2A beta-arrestin complementation, luminescence; percent of 30 µM serotonin response; activation, % at 7.6 µM; actives 0.66% (n = 360,000);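 active means activation above a run cutoff, the mean activation of all tested compounds plus 3 SD, cut at about 14% in these data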;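 further: 0% = plate median of compound wells and 100% = 30 µM serotonin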
Lipid drop inh: hepatic lipid droplet formation inhibition, confirmed. actives 65% (n = 870). AML12 mouse hepatocytes, BODIPY lipid droplet imaging; droplets induced with 100 µM oleic acid. shares compounds with Hep lipid drop. inhibition, % at 5.2 µM;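 active means inhibition of lipid droplet metric at least 50%, with more than 300 cells in each of four replicates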;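 further: plate controls were DMSO with oleic acid for no effect and 5 µM Triacsin-C for full effect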
AML12 cytotox: toxic to AML12 mouse hepatocytes in counter-screen. shares compounds with Hep lipid drop. DAPI nuclear morphology cytotoxicity imaging; stronger effect = higher value; cells fed 100 µM oleate overnight. z-score at 5 µM. actives 3% (n = 870). AID 463200; in the data active means z-score above about 6.3;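 further: compound exposure lasted overnight at 37 °C before fixation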
AML12 tox ATP: AML12 hepatocyte cytotoxicity, confirmed; shares compounds with Hep lipid drop; cytotoxicity, % at 50 µM; 530 tested, under 10 active; AML12 mouse hepatocyte viability, ATP luminescence; cells loaded with 100 µM oleic acid;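 active means cytotoxicity above 50% in each of four replicates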;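 further: compound exposure lasted overnight at 37 °C before the ATP read; 0% = DMSO-treated cells and 100% = wells with no cells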
* marks the source's active call; other numbers are inactive results. The list is not random: actives were taken first. Their share in the collection is about 2.7%.

For CSc1cccc(N2CC(C(=O)N(CC(C)C)c3c(N)n(Cc4ccccc4)c(=O)[nH]c3=O)CC2=O)c1 (configuration not stated) the results were PREPL inhibitor -9, MC4R barr agon -4, MC4R antag cAMP 26, NTR1 agonist -1 and m5-HT2A agonist 3.
For Cc1ccc(Oc2ccc(S(=O)(=O)N3CCOCC3)cc2C(N)=O)cc1C the results were PREPL inhibitor 7, Hep lipid drop 10, MC4R barr agon 0, MC4R antag cAMP 2, NTR1 agonist 0 and m5-HT2A agonist 4.
Screening CNC(=O)CSc1nc2ccccc2c(=O)n1CCc1ccccc1 returned PREPL inhibitor 1, Hep lipid drop 0, MC4R barr agon -1, MC4R antag cAMP 0, NTR1 agonist 0 and m5-HT2A agonist 1.
COc1cc(/C=N/Nc2cc(C)nc(NS(=O)(=O)c3ccc(C)cc3)n2)ccc1O was read as Hep lipid drop -3, MC4R barr agon 1, MC4R antag cAMP 10 and m5-HT2A agonist 0.
Screening Cc1cc(NC(=O)c2cc3ccccc3o2)cc(C)c1OCC(=O)N1CCOCC1 returned PREPL inhibitor 10, Hep lipid drop 91*, MC4R barr agon 1, MC4R antag cAMP 19, NTR1 agonist 0, m5-HT2A agonist 3, Lipid drop inh 107*, AML12 cytotox -0.82 and AML12 tox ATP 34.
`Cc1[nH]c2ccc(C(=O)NCCCN(C)C3CCCCC3)cc2c1C` gave PREPL inhibitor 16, Hep lipid drop -2, MC4R barr agon -3, MC4R antag cAMP -2, NTR1 agonist 1 and m5-HT2A agonist -4.
Screening CC(C)Oc1ccc(C(=O)OC(C)C(=O)Nc2nc(-c3cccc([N+](=O)[O-])c3)cs2)cc1 (configuration not stated) returned PREPL inhibitor 6, Hep lipid drop 91*, MC4R barr agon 0, MC4R antag cAMP 5, NTR1 agonist 1, m5-HT2A agonist 1, Lipid drop inh 97*, AML12 cytotox 0.34 and AML12 tox ATP 10.
For O=C(Nc1ccc(Cl)cc1C(=O)NCc1cccnc1)c1ccc(Cl)cc1Cl the results were PREPL inhibitor 23, Hep lipid drop 66*, MC4R barr agon -1, MC4R antag cAMP -2, NTR1 agonist 4, m5-HT2A agonist -3, Lipid drop inh 88* and AML12 cytotox 1.9.
For CCS(=O)(=O)N1CCN(c2ccc([N+](=O)[O-])c(NCc3cccnc3)c2)CC1 the results were PREPL inhibitor 1, Hep lipid drop 59*, MC4R barr agon 0, MC4R antag cAMP 5, NTR1 agonist 1, m5-HT2A agonist -3, Lipid drop inh -18 and AML12 cytotox 0.18.
CCCOc1ccc(C2=NNC(c3cccs3)=Nc3ccc(OC)cc32)cc1 was read as PREPL inhibitor -2, Hep lipid drop 52*, MC4R barr agon 0, MC4R antag cAMP 5, NTR1 agonist 9, m5-HT2A agonist -5, Lipid drop inh 50 and AML12 cytotox 0.17.
CCC(C)C(=O)NCCc1ccc(S(N)(=O)=O)cc1 (configuration not stated) was read as PREPL inhibitor -2, Hep lipid drop -1, MC4R barr agon -1, MC4R antag cAMP 18, NTR1 agonist 1 and m5-HT2A agonist 2.
Screening CC1=CC(C)(C)N2C(=O)C3(NCCc4c3[nH]c3ccccc43)c3cccc1c32 (configuration not stated) returned PREPL inhibitor 5, Hep lipid drop 62*, MC4R barr agon -2, MC4R antag cAMP 9, NTR1 agonist 0, m5-HT2A agonist 2, Lipid drop inh 105*, AML12 cytotox 0.51 and AML12 tox ATP 12.
Cc1cccc(NC(=O)Nc2c(C)n(C)n(-c3ccccc3)c2=O)c1C was read as PREPL inhibitor 10, Hep lipid drop -10, MC4R barr agon -1, MC4R antag cAMP 7, NTR1 agonist -1 and m5-HT2A agonist -4.
CCOc1ccc(CCNC(=O)C2CCN(S(=O)(=O)N3CC(C)CC(C)C3)CC2)cc1OCC (configuration not stated) was read as PREPL inhibitor 2, Hep lipid drop 82*, MC4R barr agon -1, MC4R antag cAMP 2, NTR1 agonist 2, m5-HT2A agonist -9, Lipid drop inh 5 and AML12 cytotox -0.36.
`COc1cc(NC(=O)c2ccccc2)ccc1NC(=O)c1cc2ccccc2o1` gave PREPL inhibitor 4, MC4R barr agon 8, MC4R antag cAMP 14, NTR1 agonist 9 and m5-HT2A agonist 2.
For CNC(=S)N(CCc1c(C)[nH]c2ccc(F)cc12)Cc1ccco1 the results were PREPL inhibitor 0, Hep lipid drop -10, MC4R barr agon 1, MC4R antag cAMP 19, NTR1 agonist 3 and m5-HT2A agonist -3.
Screening CCCCn1c(=O)[nH]c(=O)c2c1nc(-c1ccc(-c3ccccc3)cc1)n2C returned PREPL inhibitor 7, Hep lipid drop 64*, MC4R barr agon 0, MC4R antag cAMP 3, NTR1 agonist 4, m5-HT2A agonist 0, Lipid drop inh 70*, AML12 cytotox -0.69 and AML12 tox ATP -5.
`C/C(=N\Nc1ccc(S(=O)(=O)Nc2ccc(Cl)cc2)cc1[N+](=O)[O-])c1ccc(N2CCOCC2)cc1` gave PREPL inhibitor 2, Hep lipid drop 88*, MC4R barr agon 1, MC4R antag cAMP -1, NTR1 agonist 5, m5-HT2A agonist 10, Lipid drop inh 65, AML12 cytotox -0.29 and AML12 tox ATP 11.
For O=C(Cc1cccc2ccccc12)Nc1nc(-c2cccc([N+](=O)[O-])c2)cs1 the results were PREPL inhibitor 0, Hep lipid drop 68*, MC4R barr agon -1, MC4R antag cAMP 2, NTR1 agonist 0, m5-HT2A agonist 0, Lipid drop inh 100*, AML12 cytotox -1 and AML12 tox ATP 31.
`Cn1nc(C(F)(F)F)c(-c2cccc(C(F)(F)F)c2)c1NC(=O)Nc1ccc(F)cc1` gave PREPL inhibitor 1, Hep lipid drop 69*, MC4R barr agon 0, MC4R antag cAMP 6, NTR1 agonist 13, m5-HT2A agonist 8, Lipid drop inh 90*, AML12 cytotox -0.64 and AML12 tox ATP 0.
